Molecules are shown by their SMILES. About 1,400 (2.2%) of roughly 65,000 compounds were called active. What follows is part of a selection rich in actives, with near analogues and random picks from the rest. Unmarked numbers belong to inactive results.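 The calls were made as follows: active = growth inhibition at or above a cutoff equal to the mean over every tested compound plus 3 SD (cut at about 60% in these data); inactive = the rest.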

This is an account of results in PubChem BioAssay AID573 (SRMLSC, 2007).

The test is described as follows: E. coli ΔtolC antibacterial growth inhibition – strain BW25113 ΔtolC::kan, 384-well, primary screen (AID 573). The conditions noted are these: E. coli BW25113 tolC mutant growth, OD615; stronger effect = higher value; screened at 10 µM (by protocol). In outline: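 Test system: tolC-deleted E. coli BW25113; medium: LB with kanamycin 50 µg/mL; compound: single-point testing at 10 µM; incubation: 20 h compound exposure of bacteria at 37 °C; signal: OD at 615 nm; evaluation: growth inhibition in percent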
With `CC1CCN(c2oc(-c3ccccc3F)nc2C#N)CC1`, the growth inhibition was 71.3% (active).

With `NC(=O)C1CC=CCC1C(=O)OCC(Cl)=C(Cl)Cl` (configuration not stated), the growth inhibition was 3.92%. The result for `Cc1nc2nc(COc3ccccc3)[nH]n2c(=O)c1Cc1ccccc1` reads 100% (active). For `O.O.O.O=S(=O)([O-])OC[C@H]1O[C@@H](O[C@]2(COS(=O)(=O)[O-])O[C@H](OS(=O)(=O)[O-])[C@@H](OS(=O)(=O)[O-])[C@@H]2OS(=O)(=O)[O-])[C@H](OS(=O)(=O)[O-])[C@@H](OS(=O)(=O)[O-])[C@@H]1OS(=O)(=O)[O-].[Al]` the value was -6.62%.

In the case of `COc1ccc(CCN(C)CCN2C(=O)c3ccccc3C2=O)cc1OC`, the growth inhibition was -13.3%. The result for `O=C(CCCCn1c(=O)[nH]c2ccccc2c1=O)NCc1ccc2c(c1)OCO2` reads 1.02%. Regarding `Cc1ccc(C)c(S(=O)(=O)n2cnc3ccccc32)c1`, the growth inhibition was 7.6%. Turning to `CCOc1ccccc1NC(=O)C1CCN(S(=O)(=O)c2c(C)nn(C)c2C)CC1`, the growth inhibition is -6.48%. For `CCCC(=O)Nc1c(O)c2ccccc2[nH]c1=O` the value was -32.1%.

In the case of `COc1ccccc1Nc1ncnc2c1oc1ccccc12`, the growth inhibition was -1.75%.

For the molecule `Cc1nc2c(C(=O)NCc3ccc4c(c3)OCO4)c[nH]n2c(=O)c1Cc1ccccc1F`, the growth inhibition was 100% (active). Consider `Cc1cc(NC(=O)CCC2COc3ccccc3O2)no1` (configuration not stated), for which the growth inhibition is 0.5%. Turning to `O=S(=O)(c1ccc(F)cc1)N1CCN(Cc2ccccc2C(F)(F)F)CC1`, the growth inhibition is 38.3%. The result for `Cc1cc(C)n(-c2nc(SCC(=O)N3CCCC3)c3c4c(sc3n2)CCCC4)n1` reads 85.9% (active).

As to `COc1cccc(NC(=O)Nc2nnc(N3CCCCC3C)s2)c1` (configuration not stated), the growth inhibition was 61.5% (active). For the molecule `CCOC(=O)C1CCN(C(=O)c2oc3ccc(S(=O)(=O)N4CCCCCC4)cc3c2C)CC1`, the growth inhibition was 77.3% (active). For `O=C(c1ccco1)N1CCN(C(=O)c2ccc(COc3ccc(F)cc3)o2)CC1` the value was 1.7%. The result for `Cc1ccc(OCc2nc(C#N)c(N3CCCC3)o2)cc1` reads 5.67%; that for `CCN(CC)C(=O)CSc1nnc(-c2cccc(OC)c2)o1`, -2.54%.

Consider `CCCN(CCC)C(=O)C1c2ccccc2Oc2ccccc21`, for which the growth inhibition is 17.6%.

Turning to `COc1ccccc1N1CCN(C(=O)c2c(-c3c(Cl)cccc3Cl)noc2C)CC1`, the growth inhibition was 23.5%.

Consider `CCOC(=O)C1C(=O)NC(N2CCN(c3ccccc3)CC2)=NC1c1ccco1` (configuration not stated), for which the growth inhibition was -7.5%. For `Cc1cnc(NC(=O)CSc2nnc(-c3ccccc3)n2Cc2ccccc2)s1` the value was 1%; for `C1=C(N2CCOCC2)/C(=C/c2nc3ccccc3[nH]2)CC1`, -16.7%; for `CS(=O)(=O)N(Cc1nc2sc3c(c2c(=O)[nH]1)CCCC3)C1CCCCC1`, 83.8% (active). With `CCOc1ccccc1NC(=O)Nc1cc(OC)ccc1OC`, the growth inhibition is -9.62%.

As to `COc1cccc(-c2nnc(NC(=O)c3ccc(S(=O)(=O)N(CC(C)C)CC(C)C)cc3)o2)c1`, the growth inhibition was 98.8% (active). With `COc1ccc(Nc2oc(-c3ccccc3Cl)nc2C#N)cc1`, the growth inhibition was 9.32%. As for `O=c1c(-c2ccccc2)coc2c(CN3CCOCC3)c(O)ccc12`, the growth inhibition is -9.34%. The result for `CC(C(=O)N1CCOCC1)N1c2cccc3cccc(c23)S1(=O)=O` (configuration not stated) reads -2.26%; that for `Cc1nc2nc(COc3ccccc3)[nH]n2c(=O)c1C`, 11.6%. With `Clc1ccc(Nc2nc(-c3cccs3)cs2)nc1`, the growth inhibition was 81.1% (active). As to `Cn1c(=O)c2c(nc(SCCNS(=O)(=O)c3ccccc3)n2C)n(C)c1=O`, the growth inhibition was 0.89%. For `CCOC(=O)c1c(NC(=O)CSc2nnc(C)c(=O)[nH]2)sc2c1CCC2` the value was 66.5% (active).

Take `CC(=O)c1cnc(Nc2nc(C)c3cc(C)ccc3n2)nc1C`: the growth inhibition is -6.16%. Turning to `O=C(Nc1ccccc1N1CCCCC1)c1ccc2nccnc2c1`, the growth inhibition is 28.8%. For `COC(=O)CSC1=C(C#N)C(c2ccccc2OC)C(C(=O)OC)C(=O)N1` (configuration not stated) the value was -1.55%; for `COc1ccc(C2N=C(N)N=C(N)N2c2ccccc2)cc1OC` (configuration not stated), 4.96%. The result for `CCCOC(=O)C1=C(C)NC2=C(C(=O)C(C(=O)OC)C(C)C2)C1c1ccc(N(C)C)cc1` (configuration not stated) reads 16%; that for `CCCc1nc2ccccc2c(=O)n1NC(=O)c1c(O)c2ccccc2[nH]c1=O`, 72.5% (active); that for `COc1cccc(N(CC(=O)NC2CCCC2)C(=O)Cn2nnc(-c3ccc(C)cc3)n2)c1`, -7.48%. The result for `CCN(CC)S(=O)(=O)c1cccc(C(=O)Nc2ccccc2)c1` reads 38.8%; that for `CCOC(=O)c1nnn(-c2nonc2OC)c1-c1ccccc1`, 8.09%; that for `Cc1ccc(S(=O)(=O)N2CCC(C(=O)N[C@@H](C)C(=O)NCCc3ccccc3)CC2)cc1`, -5.94%.

For `C=CCn1c(SCC(=O)Nc2nc3ccccc3s2)nnc1-c1ccccc1O`, the growth inhibition is 87.9% (active). The result for `CCOC(=O)N1CCC(NC(=O)Cn2cc3c(n2)CCCCC3)CC1` reads -12.2%; that for `CCOC(=O)c1cc2sccc2n1Cc1ccc(C#N)cc1`, 62.5% (active); that for `CCOC(=O)C1CCc2nc3ccccc3c(=O)n21` (configuration not stated), -18.7%. For `COC(=O)c1ccc2c(c1)S(=O)(=O)NC(=NCCCN1CCOCC1)S2` the value was -18.4%; for `COC(=O)c1sc(=S)n(-c2ccccc2)c1N`, -12.6%; for `Nc1cc(=O)nc(SCc2ccccc2)n1Cc1ccco1`, 7.07%. The result for `N#Cc1nc(COc2ccc(-c3ccccc3)cc2)oc1NCc1cccnc1` reads 88.7% (active); that for `COC(=O)c1cccc(NC(=O)CSc2nc(C)cc(=O)[nH]2)c1`, 10.2%. Consider `COCc1cc(C)nc(SCC(=O)Nc2cccc(C)c2)c1C#N`, for which the growth inhibition is -0.31%.

Consider `Clc1ccccc1CSc1nnc(-c2ccco2)c(-c2ccco2)n1`, for which the growth inhibition was 9.86%. As to `COc1ccccc1N1CCN(C(=O)CN(Cc2ccc(Cl)cc2)S(C)(=O)=O)CC1`, the growth inhibition is 25.9%.

Regarding `COC(=O)CSc1nc(C2CC2)nc2ccccc12`, the growth inhibition was 15.2%. As to `O=C(NCc1ccco1)C1CCCN(S(=O)(=O)c2cccc3nonc23)C1` (configuration not stated), the growth inhibition was -21.5%. Take `COc1ccc2c(c1)CCc1c(C(=O)Nc3c(C)n(C)n(-c4ccccc4)c3=O)noc1-2`: the growth inhibition was -4.64%. For `COc1ccc2c3c(c(=O)oc2c1OCC(=O)C(C)(C)C)CCCC3` the value was 10.7%; for `COc1ccc(C2=NOC(C(=O)NCc3ccco3)C2)cc1OC` (configuration not stated), -12.4%. For `C=CCn1c(CSc2nc3ccccc3s2)nnc1SCC(=O)NCc1ccco1` the value was 29.4%; for `CC(C)Cn1c(N)c(C(=O)NCc2cccs2)c2nc3ccccc3nc21`, 79.5% (active); for `O=C(CSc1nnc(-c2ccco2)n1Cc1ccccc1)NC(=O)NCc1ccco1`, 12.2%.

With `NC(=O)c1ccccc1NC(=O)c1ccccc1F`, the growth inhibition was -2.79%. For `CC(=O)c1sc2nc(SCC(=O)N3CCCCC3)[nH]c(=O)c2c1C` the value was 8.81%. Consider `Cc1cccc(NC(=O)COc2ccc(Br)cc2C)n1`, for which the growth inhibition is 8.04%.

On to `Cc1cc(C)c(C#N)c(SCc2ccccc2C(=O)O)n1`, for which the growth inhibition was 8.75%. For `C[C@H](NC(=O)OC(C)(C)C)c1nnc(SCC(=O)Nc2ccc(Br)cc2)o1` the value was 15.3%; for `c1ccc(CSc2nnc(-c3ccco3)n2Cc2ccccc2)cc1`, 100% (active).

On to `CCOc1ccccc1-n1c(SCC(=O)NCc2ccco2)nnc1-c1ccncc1`, for which the growth inhibition was -11.1%. For `CCCSc1nc2c(c(=O)[nH]c(=O)n2C)n1CCc1ccccc1` the value was 5.24%; for `CC(C)CNC(=O)c1cc(-c2ccc(Br)cc2)on1`, 1.43%; for `C=C(C)COc1ccc(-c2n[nH]c(C)c2-c2ccccc2)c(O)c1`, 95.4% (active). Regarding `COc1ccccc1-c1cc(C(=O)N2CCCCC2)no1`, the growth inhibition was 7.63%. In the case of `CC(C)(CSc1nncn1/N=C/c1ccco1)NS(=O)(=O)c1ccc(Cl)cc1`, the growth inhibition was 15.6%. The result for `Cc1cc(C)c(C#N)c(SCc2ccc3c(c2)OCO3)n1` reads 62.3% (active). For `Cn1c(=O)c2c(nc(Br)n2CCSc2nc3ccccc3o2)n(C)c1=O` the value was 4.61%. For `Cc1oc(-c2ccccc2F)nc1CS(=O)(=O)CC(=O)NCCCN(C)C1CCCCC1` the value was -1.97%. For the molecule `CS(=O)(=O)NCc1ccc(C(=O)NCc2ccccc2)cc1`, the growth inhibition is -9.06%. For `O=C(NCCCN1CCCCCC1)C1CC(=O)N(C2CCCC2)C1` (configuration not stated) the value was -11.7%; for `CCOc1ccc(Nc2oc(Cc3ccccc3)nc2C#N)cc1`, 31.9%; for `CCCOC(=O)c1cc2ccccc2oc1=O`, -13.8%. For `COc1ccc(-c2csc(N3CCN(Cc4ccc5c(c4)OCO5)CC3)n2)cc1` the value was 5.4%. As to `COc1ccccc1-c1c(C)nn2c(C)c(C(C)=O)cnc12`, the growth inhibition was 15.8%. The result for `COc1ccc2nc(N3CCCC(O)C3)c(C#N)cc2c1` (configuration not stated) reads 5.39%; that for `COc1ccc2c(c1)CCc1c(C(=O)N3CCc4ccccc4C3)noc1-2`, 77.6% (active). The result for `COc1ccc2c(c1)CCc1c(C(=O)N3CCCC3)noc1-2` reads -0.81%; that for `CC1CCCN(c2ccc(C(=O)NCCc3ccccc3)cn2)C1` (configuration not stated), 61.4% (active); that for `CCC(C)(C)n1nnnc1C(c1cccs1)N1CCN(Cc2ccccc2)CC1` (configuration not stated), 4.31%. The result for `COc1ccc(N2CC(C)Cn3c2nc2c3c(=O)n(Cc3ccccc3F)c(=O)n2C)c(OC)c1` (configuration not stated) reads 13.4%. With `COCC(C)n1c(SCc2ccc(C(=O)OC)o2)nc2ccccc2c1=O` (configuration not stated), the growth inhibition is 33.1%. For `COc1ccc(-c2n[nH]c(C)c2-c2ccc(OC)c(OC)c2)c(O)c1` the value was 38.4%; for `CC(C)Cc1cc(C(=O)Nc2cc(Br)ccc2O)no1`, 80.4% (active); for `COc1cc2ccccc2cc1C(=O)Nc1ccc(S(=O)(=O)Nc2cc(C)on2)cc1`, 78.6% (active).

With `CCOC(=O)c1cc(-c2ccc(Cl)s2)nc2c1c(C)nn2C`, the growth inhibition was 8.55%. The result for `CCOc1ccc(CC(=O)Nc2ccc(S(=O)(=O)Nc3cc(C)on3)cc2)cc1OCC` reads 4.16%.
